Bioassay records from PubChem BioAssay.
Wnt bcat act = activators of Wnt/beta-catenin signaling; AID 743398; activation, % at 9.35 µM; Wnt/beta-catenin reporter cell assay, activator, plate reader; 1.2% of 300,000 active; in the data active = activation above about 30%, passing the limit was not always enough;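 also: 0% = neutral control wells and 100% = positive control wells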
HSF1 activator = increases HSF-1 driven luciferase reporter signal | NIH3T3-HGL HSF-1 luciferase reporter, MG132, 8 h; 100% = twice DMSO control signal | activation, % at 9 µM | 1.7% of 300,000 active | AID 504408;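 active = mean replicate activation of at least 50% with a set share of replicates each reaching 50%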;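 also: 0% = median of the neutral control wells and 100% = twice that signal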
MITF act = activators of MITF-driven TRPM1 promoter activity in SK-MEL-5 cells. 0.75% of 300,000 active. SK-MEL-5 TRPM1-promoter luciferase, 24 h; % of positive control, neutral wells = 0. activation, % at 12.5 µM;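 active = mean activation of at least 80% with every replicate also reaching 80%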;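 also: 0% = neutral control wells and 100% = parthenolide positive control wells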
SR-BI DiI-HDL act = SR-BI HDL lipid transfer activation; CHO ldlA[mSR-BI] cells, DiI-HDL uptake fluorescence, 3 h; 100 = double the neutral-control signal; activation, % at 12.5 µM; 0.096% of 320,000 active; AID 504775;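 active = mean replicate activation of at least 60% and every replicate at or above 60%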;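 also: 0% = median plate neutral-control signal and 100% = twice that signal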
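Test system: SR-BI-overexpressing, LDLR-lacking CHO cells; Also added: labelled HDL, 10 µg/mL; Measured by: bottom-read cell fluorescence after medium removal, ex 550/em 595 nm; Timing: 3 h uptake period with compound, 37 °C; Buffer or medium: F12, 0.5% BSA, 25 mM HEPES; Doses: single compound concentration, delivered by pin transfer.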
SR-BI DiI inh = inhibitors of mouse SR-BI mediated HDL lipid uptake; AID 488896; Q61009; ldlA[mSR-BI] CHO cells, DiI-HDL uptake fluorescence, 3 h; inhibition, % at 12.5 µM; 0.96% of 320,000 active;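 active = mean replicate inhibition of at least 70% and a set share of replicates each scoring 70 or more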;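 also: 0% = median of neutral control wells and 100% = median of positive control wells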
Target sequence (Q61009 whole entry, looked up): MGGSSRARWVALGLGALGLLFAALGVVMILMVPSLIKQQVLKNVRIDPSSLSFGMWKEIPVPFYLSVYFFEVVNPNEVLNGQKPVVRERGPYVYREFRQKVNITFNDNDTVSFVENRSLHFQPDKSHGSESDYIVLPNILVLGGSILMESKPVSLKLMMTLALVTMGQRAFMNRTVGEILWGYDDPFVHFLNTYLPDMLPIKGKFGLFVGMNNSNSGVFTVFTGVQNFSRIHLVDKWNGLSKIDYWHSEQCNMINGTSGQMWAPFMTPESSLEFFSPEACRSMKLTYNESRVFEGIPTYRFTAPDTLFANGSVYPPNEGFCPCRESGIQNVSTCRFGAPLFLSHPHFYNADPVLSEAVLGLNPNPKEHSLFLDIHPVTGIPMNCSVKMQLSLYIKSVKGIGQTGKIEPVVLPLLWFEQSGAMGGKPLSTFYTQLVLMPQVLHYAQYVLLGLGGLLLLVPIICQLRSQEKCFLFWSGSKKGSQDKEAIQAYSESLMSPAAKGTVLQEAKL
Starred values were filed as active, the others as inactive; ? = inconclusive; nt = no result given. This is a sample that favours compounds with a hit; in the whole collection about 3.6% have one here.

SMILES	Wnt bcat act	HSF1 activator	MITF act	SR-BI DiI-HDL act	SR-BI DiI inh
Cc1ccc(/C=N/Nc2nncn2N)cc1	0	74*	-10	12	-12
CC(C)C1COC(c2cccc3ccccc23)=N1 (stereo not given)	39*	39	74	20	-20
CC(=O)Nc1cc2nc3ccccc3oc-2cc1=O	0	nt	nt	nt	nt
O=C1C2CC=CCC2C(=O)N1Cc1nnc(-c2ccc(Cl)cc2)o1 (stereo not given)	-1	56*	25	8	-8
c1ccc2sc(Nc3nc4cc5c(cc4s3)OCO5)nc2c1	nt	76*	66	13	-13
COCCNc1nc(SCC(=O)N2CCN(c3ccccc3OC)CC2)nc2ccccc12	-3	8	16	-72	72*
c1ccc(Cn2nnnc2C(c2cccs2)N2CCCCCC2)cc1 (stereo not given)	-3	22	0	-30	30
Clc1ccccc1CSc1nc2ccncc2[nH]1	39*	27	67	1	-1
CCc1ccc(CN(C)C(=O)c2cc(COc3ccc(OC)cc3Cl)on2)nc1	16	56*	57	-2	2
Cc1cccc(C(=O)NNC(=O)Nc2ccccc2)c1	nt	-9	-18	13	-13
COc1ccccc1NC(=O)Cn1cnc2sc(C(=O)Nc3ccc(OC)c(OC)c3)c(C)c2c1=O	-1	4	12	-83	83*
CC1(C(=O)NCc2cccc3ccccc23)CCN1Cc1ccc(OC(F)(F)F)cc1 (stereo not given)	-2	nt	nt	nt	nt
COc1ccc(C(=O)COc2ccccc2C#N)cc1	46*	44	nt	-18	18
O=C(NCc1ccccn1)[C@@H]1CCCN1C(=O)[C@@H]1CCCN1	-2	nt	nt	nt	nt
CCCc1nc(SCC(=O)Nc2cc(C)on2)c2ccccc2n1	-3	106*	nt	3	-3
COc1ccc(CN2C[C@H](COCc3ccccc3)Oc3cccc(Oc4ccc(C(C)C)cc4)c3S2(=O)=O)cc1	-5	nt	nt	nt	nt
CN(C)c1ccc(C(=O)N2CCN(c3cc(C(F)(F)F)nc4ccccc34)CC2)cc1	55*	2	12	-11	11
O=C(Oc1c(CN2CCOCC2)cc(Cl)c2cccnc12)c1ccccc1Cl	1	6	-75	1	-1
Cc1ccc(S(=O)(=O)N2CCC(=O)N([C@H](COCc3ccc(Cl)c(Cl)c3)Cc3ccccc3)CC2)cc1	-3	nt	nt	nt	nt
Cc1ccc(Cc2c(-c3cccc(Cl)c3)nc3c4ccccc4ccn23)cc1	-3	nt	nt	nt	nt
CCn1c(SCC(=O)N/N=C/C=C/c2ccco2)nc2ccccc21	2	78*	5	-5	5
Cc1cccc(-n2cnc3c(c2=O)c2nc4ccccc4nc2n3Cc2ccco2)c1	-2	104*	0	-11	11
COc1cccc(CC(=O)Nc2ccccc2C(=O)N2CCOCC2)c1	nt	-9	-8	71*	-71
CC(NC(=O)c1sc2ccccc2c1Cl)C1CCCO1 (stereo not given)	28	69*	126*	-3	3
Cc1cc(C)c(C(=O)/C=C/c2cccc3ccccc23)c(=O)[nH]1	-6	84*	-87	7	-7
SMILES	Wnt bcat act	HSF1 activator	MITF act	SR-BI DiI-HDL act	SR-BI DiI inh
C=CCn1c2ccccc2c(=O)c2cc(C#Cc3ccccn3)ccc21	26	nt	124*	-72	?
CC1CCCCC12NC(=O)N(CC(=O)NCc1cccs1)C2=O (stereo not given)	-2	nt	nt	nt	nt
CN(C)c1ccc(-c2ccnc3c2CC(C)(C(=O)NCc2ccc(F)c(F)c2)O3)cc1 (stereo not given)	1	nt	nt	nt	nt
O=C(COc1ccccc1)NC1CCCCCCC1	5	-10	27	17	-17
O=C(NCc1ccccc1)c1ccc2c(=O)n3c(nc2c1)CCCCC3	-6	-2	1	nt	nt
C[C@H](CO)N1C[C@H](C)[C@@H](CN(C)S(=O)(=O)c2ccccc2)Oc2c(NC(=O)Nc3ccc4c(c3)OCO4)cccc2C1=O	0	nt	8	2	-2
COc1ccc(-c2nc(NC(=O)c3ccc(OCC(=O)N4CCOCC4)c(OC)c3)sc2C)cc1	-2	12	-10	-71	71*
CCOC(=O)N1C2c3ccccc3C(c3ccccc32)N1C(=O)OCC	-2	nt	13	-6	6
C/C(=N/NC(=O)OC(C)(C)C)c1ccco1	?	11	41	22	-22
CCNC(=S)N/N=C/c1cc(C)n(-c2ccc(Cl)cc2)c1C	1	-17	86*	-8	8
O=C(Cc1cccc(NC(=O)C2CCCN(C(=O)CCc3ccccc3)C2)c1)Nc1cccc(C(=O)N2CCCC2)c1 (stereo not given)	-1	nt	-29	-78	78*
O=C(N[C@@H](Cc1cccnc1)C(=O)N1CCC[C@H]1C(=O)NC1CCCC1)c1ccccc1	-3	nt	nt	nt	nt
CCCC(=O)Nc1cc(-c2nn(C)c(=O)c3ccccc23)ccc1OC	nt	60*	nt	-16	16
O=C(COC(=O)c1c(F)cccc1Cl)NC1CCCCC1	16	nt	85*	6	-6
Cc1cc(/C=N/n2c(COc3ccccc3C)nc3ccccc3c2=O)c(O)c([N+](=O)[O-])c1	1	-23	7	-144	144*
CCCC[n+]1ccc(-c2nc3ccc([N+](=O)[O-])cc3[nH]2)cc1	9	10	7	9	-9
O=c1cc(-c2ccc3c(c2)OCCO3)oc2ccc(Cl)cc12	47*	31	5	-6	13
CCOC(=O)CSc1nc2c(sc(=S)n2-c2ccccc2OC)c(=O)n1-c1ccccc1OC	2	46	-13	-2	2
NC(=O)c1c(NC(=O)COC(=O)c2ccc(S(=O)(=O)Nc3ccccc3)cc2)sc2c1CCCC2	-1	11	-6	-95	95*
COc1cccc(CN(C)CCCn2cnc3c(SC)ncnc32)c1	1	nt	nt	nt	nt
C[C@H](O)[C@@H]1C(=O)N2CCc3c([nH]c4c(-c5ccccc5)cccc34)[C@@H]2C[C@@H]1N(C)C(=O)/C=C/c1ccccc1	-13	nt	nt	nt	nt
CCCCC(=O)Nc1cccc(-c2nnc(-c3ccccc3)o2)c1	nt	23	13	-33	33
CCOc1ccc(-c2nc(-c3cccnc3)no2)cc1	47*	16	13	-14	14
COC(=O)c1c(NC2=NS(=O)(=O)c3ccccc32)sc2c1CCC(C(C)(C)C)C2 (stereo not given)	-2	nt	-3	19	-19
O=C(CC(=O)NN=Cc1ccc2c(c1)CCC2)NN=Cc1ccc2c(c1)CCC2	-4	-3	3	-14	14
O=c1cc(-c2ccc(Cl)cc2)[nH]c2ccccc12	nt	7	nt	nt	nt
Cc1nn(-c2ccccc2)c(N)c1N=Nc1cccnc1	11	41	97*	-26	26
CCOC(=O)c1oc2nc3c(cc2c1N)CCCC3	37*	20	nt	nt	nt
